Data on 46 molecules can be found in ChEMBL document CHEMBL3259628, “Discovery of novel 2-((pyridin-3-yloxy)methyl)piperazines as α7 nicotinic acetylcholine receptor modulators for the treatment of inflammatory disorders” (J Med Chem, 2014).

The target of data set [1] is Acetylcholine receptor; alpha1/beta1/delta/gamma (Homo sapiens) (UniProt P02708+P07510+P11230+Q07001). The experiment in a line: Inhibition of alpha1beta1gammadelta nAChR (unknown origin) at 10 uM. Type of data set: protein-complex assay. In a few lines: (§1)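 Receptor, ion channel and transporter binding panel run at Cerep in duplicate. Percent inhibition measured at 10 μM compound.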

The target of data set [2] is T1, 5-hydroxytryptamine receptor 3A (Homo sapiens) (UniProt P46098).
T1 sequence (whole entry): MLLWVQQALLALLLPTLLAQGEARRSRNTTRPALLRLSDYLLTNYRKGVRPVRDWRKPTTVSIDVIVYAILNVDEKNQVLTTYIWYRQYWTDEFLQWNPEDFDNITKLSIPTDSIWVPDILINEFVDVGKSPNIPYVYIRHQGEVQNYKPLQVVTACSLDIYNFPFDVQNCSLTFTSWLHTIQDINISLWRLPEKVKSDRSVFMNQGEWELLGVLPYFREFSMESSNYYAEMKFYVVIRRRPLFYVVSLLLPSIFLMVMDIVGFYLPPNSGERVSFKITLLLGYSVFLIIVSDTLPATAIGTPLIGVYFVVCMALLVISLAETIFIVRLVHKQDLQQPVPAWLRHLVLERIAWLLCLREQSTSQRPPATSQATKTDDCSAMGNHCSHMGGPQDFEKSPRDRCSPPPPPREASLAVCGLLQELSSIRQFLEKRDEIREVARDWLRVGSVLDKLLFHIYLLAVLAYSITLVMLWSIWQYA
The experiment in a line: Inhibition of 5-HT3 receptor (unknown origin) at 10 uM. In short, it runs like this:
as §1

The target of data set [3] is Neuronal acetylcholine receptor; alpha4/beta2 (Homo sapiens, UniProt P17787+P43681). The experiment in a line: Inhibition of human alpha4beta2 nAChR at 10 uM by binding assay.
Data set [4] deals with Neuronal acetylcholine receptor subunit alpha-7 (Rattus norvegicus, UniProt Q05941). The experiment in a line: Inhibition of biotinylated alpha-bungarotoxin binding to alpha7 nAChR in rat PC12 cells by FACS analysis. Type of data set: cell-based, PC-12. In short, it runs like this: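 Rat PC12 cells in binding buffer (PBS, 1.0% FBS, 0.02% sodium azide), 0.1% DMSO; biotinylated α-bungarotoxin 10 nM final, 1 h at room temperature; nonspecific binding defined with 1.5 μM unlabeled toxin. After washing, phycoerythrin-streptavidin 1.0 μg/mL final, 15 min in the dark; read by FACS. Screened at 10 and 1 μM, then eight-point 3-fold dilution IC50; mean of two or more experiments.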
Chain of Neuronal acetylcholine receptor subunit alpha-7 (Q05941 whole entry): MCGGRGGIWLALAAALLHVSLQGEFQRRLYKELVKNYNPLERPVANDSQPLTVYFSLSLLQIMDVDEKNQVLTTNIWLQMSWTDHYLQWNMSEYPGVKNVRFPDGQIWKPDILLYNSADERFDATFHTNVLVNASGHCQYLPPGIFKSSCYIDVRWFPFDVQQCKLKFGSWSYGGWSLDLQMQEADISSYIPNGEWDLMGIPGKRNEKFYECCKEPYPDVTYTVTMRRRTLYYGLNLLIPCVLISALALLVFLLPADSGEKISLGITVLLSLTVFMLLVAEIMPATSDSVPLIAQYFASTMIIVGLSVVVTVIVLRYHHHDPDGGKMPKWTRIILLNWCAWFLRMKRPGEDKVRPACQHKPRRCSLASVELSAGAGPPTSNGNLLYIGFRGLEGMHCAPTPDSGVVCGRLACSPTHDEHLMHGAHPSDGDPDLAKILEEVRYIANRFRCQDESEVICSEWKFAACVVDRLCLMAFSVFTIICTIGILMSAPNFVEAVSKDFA

Data set [5] has as its target hERG (KCNH2) (Homo sapiens, UniProt Q12809). The experiment in a line: Inhibition of human ERG at 1 uM by whole-cell voltage clamp assay.
The target in data set [6] is CYP2D6 (Homo sapiens, UniProt P10635). The experiment in a line: Inhibition of CYP2D6 (unknown origin) at 10 uM. Type of data set: ADME. In short, it runs like this: (§2)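 Each of five Cyp isoforms assayed with single probe substrates rather than a substrate cocktail. Run in duplicate at Cerep. IC50 lines come from a 5-concentration titration curve.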
Chain of CYP2D6 (P10635 whole entry, canonical isoform): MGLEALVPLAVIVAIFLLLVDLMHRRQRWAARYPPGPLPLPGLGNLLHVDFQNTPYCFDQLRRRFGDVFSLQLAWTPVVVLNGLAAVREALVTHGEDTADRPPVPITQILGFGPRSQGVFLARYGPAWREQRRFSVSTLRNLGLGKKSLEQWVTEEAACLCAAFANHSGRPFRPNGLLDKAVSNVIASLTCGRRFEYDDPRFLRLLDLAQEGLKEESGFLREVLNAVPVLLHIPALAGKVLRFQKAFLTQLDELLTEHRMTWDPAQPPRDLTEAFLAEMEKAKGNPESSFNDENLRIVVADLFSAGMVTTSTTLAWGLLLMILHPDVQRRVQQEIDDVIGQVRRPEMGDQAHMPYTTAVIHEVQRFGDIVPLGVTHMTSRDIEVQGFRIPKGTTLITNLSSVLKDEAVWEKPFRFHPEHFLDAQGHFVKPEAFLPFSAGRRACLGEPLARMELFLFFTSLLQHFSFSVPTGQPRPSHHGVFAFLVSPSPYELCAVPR
Data set [7] deals with CYP3A4 (Homo sapiens, UniProt P08684). The experiment in a line: Inhibition of CYP3A4 (unknown origin) at 10 uM. Type of data set: ADME. In a few lines: as §2
Chain of CYP3A4 (P08684 whole entry): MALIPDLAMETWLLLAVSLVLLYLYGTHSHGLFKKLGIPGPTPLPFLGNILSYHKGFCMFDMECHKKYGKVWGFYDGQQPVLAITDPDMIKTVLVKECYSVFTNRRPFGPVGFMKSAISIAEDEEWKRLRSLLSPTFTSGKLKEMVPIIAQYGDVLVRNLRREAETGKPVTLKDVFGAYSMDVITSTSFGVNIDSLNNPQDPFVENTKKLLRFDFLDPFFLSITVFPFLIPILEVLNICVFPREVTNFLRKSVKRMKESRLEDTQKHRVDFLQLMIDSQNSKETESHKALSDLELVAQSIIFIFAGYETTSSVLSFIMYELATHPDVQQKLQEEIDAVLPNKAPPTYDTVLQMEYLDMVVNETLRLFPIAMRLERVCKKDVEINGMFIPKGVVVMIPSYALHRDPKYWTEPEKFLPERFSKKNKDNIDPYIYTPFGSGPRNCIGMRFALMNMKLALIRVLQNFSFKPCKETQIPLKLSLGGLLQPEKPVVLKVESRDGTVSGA
Data set [8] concerns the target T2, CYP1A2 (Homo sapiens, UniProt P05177).
T2 sequence (P05177 whole entry): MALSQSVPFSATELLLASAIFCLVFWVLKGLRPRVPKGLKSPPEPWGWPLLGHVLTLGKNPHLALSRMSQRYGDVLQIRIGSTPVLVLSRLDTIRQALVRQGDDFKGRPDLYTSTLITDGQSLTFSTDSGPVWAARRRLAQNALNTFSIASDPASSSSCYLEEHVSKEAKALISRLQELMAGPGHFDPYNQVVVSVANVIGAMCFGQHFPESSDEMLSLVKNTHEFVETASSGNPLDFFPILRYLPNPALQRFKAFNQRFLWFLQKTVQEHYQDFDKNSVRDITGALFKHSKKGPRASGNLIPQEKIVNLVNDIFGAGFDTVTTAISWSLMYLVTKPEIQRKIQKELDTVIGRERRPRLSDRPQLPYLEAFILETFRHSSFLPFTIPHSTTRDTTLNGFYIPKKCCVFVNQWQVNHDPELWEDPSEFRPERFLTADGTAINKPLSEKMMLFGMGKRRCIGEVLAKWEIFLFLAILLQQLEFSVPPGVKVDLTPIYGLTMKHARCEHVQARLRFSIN
The experiment in a line: Inhibition of CYP1A2 (unknown origin) at 10 uM. It is filed as ADME. In short, it runs like this: as §2

For data set [9], the target named is CYP2C9 (Homo sapiens, UniProt P11712). The experiment in a line: Inhibition of CYP2C9 (unknown origin) at 10 uM. It is filed as ADME. In short, it runs like this: as §2
Chain of CYP2C9 (P11712 whole entry): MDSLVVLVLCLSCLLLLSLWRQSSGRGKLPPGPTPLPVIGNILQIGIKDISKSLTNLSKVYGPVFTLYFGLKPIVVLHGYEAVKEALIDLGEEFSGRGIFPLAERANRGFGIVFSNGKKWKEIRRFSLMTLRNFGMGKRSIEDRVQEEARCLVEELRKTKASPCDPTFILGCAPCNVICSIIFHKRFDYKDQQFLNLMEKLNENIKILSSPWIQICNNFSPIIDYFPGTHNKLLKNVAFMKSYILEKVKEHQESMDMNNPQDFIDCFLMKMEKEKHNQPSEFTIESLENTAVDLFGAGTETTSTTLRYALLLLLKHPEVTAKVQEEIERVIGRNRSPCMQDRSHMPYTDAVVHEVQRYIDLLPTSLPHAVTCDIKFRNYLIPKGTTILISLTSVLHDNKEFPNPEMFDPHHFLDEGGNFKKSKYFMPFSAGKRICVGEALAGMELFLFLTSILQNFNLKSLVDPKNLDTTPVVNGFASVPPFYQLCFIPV
Data set [10] has as its target CYP2C19 (Homo sapiens, UniProt P33261). The experiment in a line: Inhibition of CYP2C19 (unknown origin) at 10 uM. Type of data set: ADME. In short, it runs like this: as §2

Chain of hERG (KCNH2) (Q12809 whole entry, canonical isoform): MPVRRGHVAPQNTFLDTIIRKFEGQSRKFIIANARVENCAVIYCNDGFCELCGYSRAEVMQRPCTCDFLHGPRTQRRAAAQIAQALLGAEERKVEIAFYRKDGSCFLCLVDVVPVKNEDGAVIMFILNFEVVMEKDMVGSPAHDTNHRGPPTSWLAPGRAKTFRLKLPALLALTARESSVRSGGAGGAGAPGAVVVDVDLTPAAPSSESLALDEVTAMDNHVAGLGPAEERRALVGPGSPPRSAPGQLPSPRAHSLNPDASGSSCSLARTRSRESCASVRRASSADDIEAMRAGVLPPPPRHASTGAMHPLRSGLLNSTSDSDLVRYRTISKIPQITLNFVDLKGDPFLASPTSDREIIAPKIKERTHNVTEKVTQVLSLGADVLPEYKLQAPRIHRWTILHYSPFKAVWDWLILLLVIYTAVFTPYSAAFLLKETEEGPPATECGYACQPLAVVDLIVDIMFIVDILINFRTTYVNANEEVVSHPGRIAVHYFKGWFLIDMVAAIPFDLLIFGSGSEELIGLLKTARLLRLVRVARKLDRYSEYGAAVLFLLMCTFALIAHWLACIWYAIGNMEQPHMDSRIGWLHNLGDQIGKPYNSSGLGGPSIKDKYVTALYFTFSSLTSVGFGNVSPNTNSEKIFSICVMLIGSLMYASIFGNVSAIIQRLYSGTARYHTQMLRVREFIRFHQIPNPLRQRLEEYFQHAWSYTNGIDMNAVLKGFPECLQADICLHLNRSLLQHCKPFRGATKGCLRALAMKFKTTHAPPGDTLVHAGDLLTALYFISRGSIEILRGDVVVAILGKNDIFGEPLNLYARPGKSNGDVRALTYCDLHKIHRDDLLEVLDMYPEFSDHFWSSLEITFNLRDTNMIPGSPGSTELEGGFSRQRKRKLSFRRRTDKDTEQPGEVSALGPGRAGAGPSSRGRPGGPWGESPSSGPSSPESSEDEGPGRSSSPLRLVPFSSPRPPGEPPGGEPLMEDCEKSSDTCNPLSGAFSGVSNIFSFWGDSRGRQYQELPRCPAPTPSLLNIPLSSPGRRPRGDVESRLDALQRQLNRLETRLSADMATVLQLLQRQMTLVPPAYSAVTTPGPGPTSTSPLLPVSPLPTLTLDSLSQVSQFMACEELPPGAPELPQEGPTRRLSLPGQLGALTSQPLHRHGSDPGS
Chain of CYP2C19 (P33261 whole entry): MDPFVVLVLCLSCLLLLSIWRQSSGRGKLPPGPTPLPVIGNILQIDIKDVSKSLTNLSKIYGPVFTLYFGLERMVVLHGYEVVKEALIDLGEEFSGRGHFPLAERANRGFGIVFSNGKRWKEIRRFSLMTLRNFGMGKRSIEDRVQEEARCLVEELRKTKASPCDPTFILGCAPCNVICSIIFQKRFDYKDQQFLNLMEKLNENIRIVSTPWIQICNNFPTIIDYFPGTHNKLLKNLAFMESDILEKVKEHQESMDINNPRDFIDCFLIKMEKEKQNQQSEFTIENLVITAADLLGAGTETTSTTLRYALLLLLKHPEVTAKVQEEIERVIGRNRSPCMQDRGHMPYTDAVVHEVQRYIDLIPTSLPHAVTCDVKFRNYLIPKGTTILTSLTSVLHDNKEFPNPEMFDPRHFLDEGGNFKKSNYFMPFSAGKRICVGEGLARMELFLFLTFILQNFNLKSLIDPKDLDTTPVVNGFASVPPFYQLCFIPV

As a reminder, the inhibition is the drop in the measured response relative to a control, in per cent. By IC50 is commonly meant the concentration that inhibits the measured activity by half. Turning to `Brc1ccc2oc(N3CCNC[C@@H]3COc3cccnc3)nc2c1`, the inhibition was -3% in data set [1], 100% in [2] and 96% in [3]. This molecule also yielded an IC50 in data set [4] of 67 nM.
For `Brc1ccc2oc(N3CCNC[C@H]3COc3cccnc3)nc2c1`, the concentration for half-maximal inhibition (IC50) in data set [4] was determined as 3200 nM.
Regarding `c1cncc(OC[C@@H]2CNCCN2c2nc3ncccc3o2)c1`, in data set [4], the IC50 is 1580 nM.
Consider `COc1ccc2nc(N3CCNC[C@@H]3COc3cccnc3)sc2c1`, for which the inhibition came to 9% in data set [1], 99% in data set [2] and 83% in data set [3]. For the same molecule, in [5], the inhibition at 1 µM came out at 36%. Besides, the inhibition at 10 µM in [6] was 50%; in data set [7] it was 49%; in [8], 63%; in [9] it was 33%; in data set [10], 78%. Besides, the IC50 in data set [4] is 46 nM.
In turn, `COc1ccc2nc(N3CCNC[C@H]3COc3cccnc3)sc2c1` registered an IC50 in data set [4] of 5100 nM.
On the same count and under the same terms, the result for `COc1ccc2nc(N3CCNCC3COc3cccnc3)sc2c1` (racemic) reads 79 nM.
On to `c1cncc(OCC2CNCCN2c2nc3ccccc3o2)c1` (racemic), for which the inhibition in [1] is -2%; in [2], 95%; in data set [3], 89%. In [5], the inhibition at 1 µM worked out at 22%. Besides, the inhibition at 10 µM in data set [6] was 87%; in data set [7], 17%; in data set [8], 36%; in data set [9], 20%; in data set [10], 24%. The IC50 in [4] is 106 nM.
In turn, `COc1ccc2nc(N3CCNCC3COc3cccnc3)oc2c1` (racemic) returned an IC50 in [4] of 22 nM.
With `COc1ccc2oc(N3CCNCC3COc3cccnc3)nc2c1` (racemic), in data set [4], the IC50 worked out at 71 nM.
With `Brc1ccc2oc(N3CCNCC3COc3cccnc3)nc2c1` (racemic), in [4], the IC50 worked out at 75 nM.
Consider `c1cncc(OCC2CNCCN2c2nc3ncccc3o2)c1` (racemic), for which, in data set [4], the IC50 was found to be 4 nM.
The same measure, in the same setting: the result for `c1cncc(OCC2CNCCN2c2nc3ccccc3s2)c1` (racemic) reads 490 nM; that for `COc1ccc2sc(N3CCNCC3COc3cccnc3)nc2c1` (racemic), 107 nM; that for `Cc1ccc2nc(N3CCNCC3COc3cccnc3)sc2c1` (racemic), 85 nM.
The same measure, in the same setting: the result for `Clc1ccc2nc(N3CCNCC3COc3cccnc3)sc2c1` (racemic) reads 153 nM; that for `FC(F)(F)Oc1ccc2nc(N3CCNCC3COc3cccnc3)sc2c1` (racemic), 270 nM; that for `FC(F)(F)c1ccc2nc(N3CCNCC3COc3cccnc3)sc2c1` (racemic), 338 nM.
With `Fc1ccc2nc(N3CCNCC3COc3cccnc3)sc2c1` (racemic), the IC50 in data set [4] worked out at 132 nM.
As to `Fc1cccc2sc(N3CCNCC3COc3cccnc3)nc12` (racemic), the figures for the inhibition in data set [1], in data set [2] and in data set [3] were 20%, 99% and 53%, respectively. The inhibition at 1 µM in [5] worked out at 19%. For the same molecule, the inhibition at 10 µM in [6] worked out at 60%; in data set [7] it was 75%; in data set [8] it was 63%; in data set [9], 28%; in [10], 60%. The molecule further registered an IC50 in data set [4] of 17 nM.
Consider `Fc1cc(F)c2nc(N3CCNCC3COc3cccnc3)sc2c1` (racemic), for which the inhibition in [1] came out at 12%; in data set [2], 91%; in data set [3], 45%. Also, the inhibition at 1 µM in data set [5] stood at 36%. Besides, the inhibition at 10 µM in [6] stood at 72%; in data set [7], 83%; in data set [8] it was 67%; in data set [9], 26%; in [10], 70%. The molecule further returned an IC50 in data set [4] of 19 nM.
In turn, `c1cncc(OCC2CNCCN2c2nc3ncccc3s2)c1` (racemic) came in with an IC50 in [4] of 32 nM.
In data set [4], `Clc1cnc2nc(N3CCNCC3COc3cccnc3)sc2c1` (racemic) gave an IC50 of 4 nM.
`O=C(c1ccccc1)N1CCNCC1COc1cccnc1` (racemic) registered an IC50 in data set [4] of 1080 nM.
Same read-out and setting: the result for `O=C(c1ccc(Cl)cc1)N1CCNCC1COc1cccnc1` (racemic) reads 6100 nM; that for `O=C(Cc1ccccc1)N1CCNCC1COc1cccnc1` (racemic), 560 nM; that for `O=C(Cc1ccc(Cl)cc1)N1CCNCC1COc1cccnc1` (racemic), 110 nM.
In the case of `O=C(COc1ccccc1)N1CCNCC1COc1cccnc1` (racemic), the IC50 in data set [4] was 2340 nM.
In [4], `O=C(Nc1ccccc1)N1CCNCC1COc1cccnc1` (racemic) yielded an IC50 of 680 nM.
Regarding `O=C(Nc1ccc(Cl)cc1)N1CCNCC1COc1cccnc1` (racemic), in [4], the IC50 turned out to be 70 nM.
On the same count and under the same terms, the result for `O=C(Oc1ccccc1)N1CCNCC1COc1cccnc1` (racemic) reads 37 nM.
The same measure, in the same setting: as for `O=C(Oc1ccc(Cl)cc1)N1CCNCC1COc1cccnc1` (racemic), the figure is 9.5 nM.
Regarding `COc1ccc(OC(=O)N2CCNCC2COc2cccnc2)cc1` (racemic), the inhibition in data set [1] worked out at 2%; in data set [2], 39%; in [3], 90%. In data set [4], the IC50 was 11 nM.
In [4], `O=C(Nc1cccc(Cl)c1)N1CCNCC1COc1cccnc1` (racemic) yielded an IC50 of 210 nM.
The same measure, in the same setting: the result for `O=C(Nc1ccc(Cl)c(Cl)c1)N1CCNCC1COc1cccnc1` (racemic) reads 40 nM; that for `Cc1ccc(NC(=O)N2CCNCC2COc2cccnc2)cc1` (racemic), 74 nM; that for `O=C(Nc1ccc(C(F)(F)F)cc1)N1CCNCC1COc1cccnc1` (racemic), 220 nM.
Same read-out and setting: the result for `CC(C)c1ccc(NC(=O)N2CCNCC2COc2cccnc2)cc1` (racemic) reads 280 nM.
Still for that read-out and setting: as for `COc1cccc(NC(=O)N2CCNCC2COc2cccnc2)c1` (racemic), the figure is 340 nM; as for `COc1ccccc1NC(=O)N1CCNCC1COc1cccnc1` (racemic), 850 nM; as for `COc1ccc(NC(=O)N2CCNCC2COc2cccnc2)c(OC)c1` (racemic), 80 nM.
On to `COc1ccc(NC(=O)N2CCNCC2COc2cccnc2)cc1Cl` (racemic), for which the inhibition is 17% in data set [1], 40% in data set [2] and 23% in [3]. Moreover, in [5], the inhibition at 1 µM stood at 17%. Moreover, the inhibition at 10 µM in [6] turned out to be 25%; in [7], 66%; in data set [8], 20%; in data set [9], 10%; in data set [10], 47%. Further, the IC50 in data set [4] came out at 45 nM.
With `O=C(Nc1ccc(OC(F)(F)F)cc1)N1CCNCC1COc1cccnc1` (racemic), the IC50 in data set [4] came out at 152 nM.
In data set [4], `O=C(Nc1ccc(Br)cc1)N1CCNCC1COc1cccnc1` (racemic) registered an IC50 of 50 nM.
In the case of `Cc1cc(NC(=O)N2CCNCC2COc2cccnc2)ccc1Br` (racemic), the figures for the inhibition in data set [1], in data set [2] and in data set [3] were 23%, 80% and 15%, respectively. Moreover, the inhibition at 1 µM in data set [5] worked out at 27%. In addition, the inhibition at 10 µM in data set [6] was 85%; in data set [7] it was 80%; in data set [8], 48%; in data set [9], 21%; in data set [10] it was 51%. Further, the IC50 in [4] is 14 nM.
The molecule `O=C(Nc1ccc(-c2ccccc2)cc1)N1CCNCC1COc1cccnc1` (racemic) displayed an IC50 in [4] of 13 nM.
The same measure, in the same setting: the result for `O=C(Nc1ccc2c(c1)CCO2)N1CCNCC1COc1cccnc1` (racemic) reads 630 nM.
